# dFosB act – activators of delta FosB homodimer, primary screen, biochemical, fluorescence polarization, TAMRA-CDK5 oligo, single point. Protein FosB (Mus musculus), P13346. purified delta FosB; percent of positive-control signal above neutral wells. activation, % at 25 µM. hit rate 0.99% among 340,000. AID 493131, 2011;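 active means mean activation above about 17%, with every replicate also reaching it, limit read from the data, passing the limit was not always enough; inconclusive means only one of the two conditions met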
# SR-BI HDL uptake – inhibitors of SR-BI mediated HDL lipid uptake, primary screen, ldlA[mSR-BI] cells, fluorescence, single point; Scavenger receptor class B member 1 (Mus musculus), Q61009; ldlA[mSR-BI] CHO cells, DiI-HDL uptake fluorescence, 3 h; inhibition, % at 12.5 µM; hit rate 0.96% among 320,000; AID 488896, 2010;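 active means mean replicate inhibition of at least 70% and a set share of replicates each scoring 70 or more; inconclusive means meets just one of the two criteria; inactive means fails both criteria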
# CDK5 inh – inhibitors of human CDK5/p35 kinase, primary screen, biochemical, single concentration; Cyclin-dependent kinase 5 (Homo sapiens) + Cyclin-dependent kinase 5 activator 1 (Homo …; hit rate 0.01% among 330,000; inhibition, % at 10 µM; Recombinant CDK5/p35, ADP-Glo luminescence, 60 min;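 active means highest replicate inhibition of at least 50% and at least 75% of replicates reaching 50%; inconclusive means only one of the two criteria met; inactive means both criteria failed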
# Target sequence (Q00535 whole entry, looked up): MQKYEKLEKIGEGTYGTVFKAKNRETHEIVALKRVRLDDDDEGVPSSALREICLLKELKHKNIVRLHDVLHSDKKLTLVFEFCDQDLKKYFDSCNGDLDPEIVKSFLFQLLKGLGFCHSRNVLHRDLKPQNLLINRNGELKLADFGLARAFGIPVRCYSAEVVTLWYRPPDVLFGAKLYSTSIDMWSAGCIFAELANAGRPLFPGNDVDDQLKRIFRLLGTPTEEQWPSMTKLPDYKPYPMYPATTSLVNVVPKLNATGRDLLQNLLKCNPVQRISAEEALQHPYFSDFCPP
# Target sequence (Q15078 whole entry, looked up): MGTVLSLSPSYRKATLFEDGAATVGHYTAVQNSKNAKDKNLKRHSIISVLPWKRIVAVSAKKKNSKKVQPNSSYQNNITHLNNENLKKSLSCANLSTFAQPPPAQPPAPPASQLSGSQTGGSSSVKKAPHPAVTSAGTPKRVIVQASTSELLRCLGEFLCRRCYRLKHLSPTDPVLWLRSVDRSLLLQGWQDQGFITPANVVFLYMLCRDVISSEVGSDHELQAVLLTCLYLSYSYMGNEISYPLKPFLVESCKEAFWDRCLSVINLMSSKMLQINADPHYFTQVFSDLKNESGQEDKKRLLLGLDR
# SR-BI DiI-HDL act – activators of SR-BI mediated DiI-HDL uptake, primary screen, ldlA[mSR-BI] CHO cells, DiI fluorescence; 3 h; 100 = double the neutral-control signal; activation, % at 12.5 µM; hit rate 0.096% among 320,000; AID 504775, 2011;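 active means mean replicate activation of at least 60% and every replicate at or above 60%; inconclusive means mean or all-replicate condition met, but not both; inactive means mean below 60% and not all replicates reaching 60%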
#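 material = CHO ldlA[mSR-BI] cells | medium = Ham's F12 with 0.5% BSA, HEPES 25 mM, pH 7.4 | reagent = fluorescent DiI-HDL, 10 µg/mL final | compound dosing = single-point compound dose | incubation = 3 h, 37 °C | measured by = bottom-read fluorescence, 550/595 nm | measure = HDL uptake via cellular fluorescence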
# A number is an active result; 0 = inactive; ? = inconclusive; - = no result given. Only some compounds are listed: those with a hit (about 2% of all), similar ones and a draw of the others.
SMILES,dFosB act,SR-BI HDL uptake,CDK5 inh,SR-BI DiI-HDL act
O=C(CCc1ccccc1)NNC(=O)c1cc(Cl)ccc1O,0,115,0,0
Nc1nc(SCC(=O)Nc2ccc([N+](=O)[O-])cc2)[nH]c(=O)c1NC(=O)c1ccc(Br)cc1,50,0,0,0
COc1cc2c(cc1NC(=O)CCC(=O)O)oc1ccccc12,0,0,0,0
COc1ccc(NC(=O)C(=O)N/N=C/c2cc(C)n(-c3cccc(Cl)c3Cl)c2C)c(OC)c1,0,72,0,0
CC(C)Cc1nnc(NC(=O)C2CCCC2)s1,0,-,0,-
C=CCOC(=O)C1=C(C)NC(=S)NC1c1cccs1 (stereo not drawn),0,78,0,0
CC1CCN(c2ccccc2NC(=O)c2ccc(C#N)cc2F)CC1,0,77,0,0
COc1ccc(/C=C2\SC(=S)N(CCC(=O)Nc3cccc(O)c3)C2=O)cc1,24.7,0,0,0
O=C(NNC(=O)c1ccccc1Cl)c1cccs1,0,0,0,0
COc1ccc(NC(=O)NNC(=O)COc2ccc3cc(Br)ccc3c2)c(OC)c1,82.2,0,0,0
CCN(CC)c1ccc(/C=N/N2CCN(c3ccccc3OC)CC2)cc1,0,81,0,0
COc1ccc(C2CC(=O)N(C)c3ccccc3S2)cc1 (stereo not drawn),0,0,0,0
CCOC(=O)N1CCN(C(=S)NC(=O)c2cncc(Br)c2)CC1,0,0,0,69
Cc1nn(-c2ccc(N3CCOCC3)nn2)c(C)c1CCC(=O)NCc1ccc(F)cc1,0,0,0,0
COC(=O)Nc1nc(-c2ccccc2)c(C(=O)c2ccccc2)s1,0,91,0,0
CSCCC(NC(=O)c1ccco1)C(=O)Nc1ccc(C)cn1 (stereo not drawn),0,0,0,0
COc1cccc(NC(=O)c2ccnc(N3CCC(C(=O)NCc4ccccc4OC)CC3)c2)c1,0,87.5,0,0
Cc1cccc(NC(=O)C2CCN(S(=O)(=O)c3c(C)nn(C)c3C)CC2)n1,0,-,0,-
COc1ccc(/C=C(/NC(=O)c2cccc([N+](=O)[O-])c2)C(=O)O)cc1OC,0,0,0,0
O=C(/C=C/NNC(=O)c1ccc(Cl)cc1)c1ccccc1,0,112,0,0
COc1cc(CNCCc2ccccc2)ccc1OCC(=O)NC(C)(C)C,0,0,0,0
COc1ccc(CCNC(=O)CCCCCNc2nc(=S)[nH]c3ccccc23)cc1OC,0,0,0,0
O=C(c1ccccc1F)N1CCN(C(=O)C(c2ccccc2)c2ccccc2)CC1,0,0,0,0
CCc1cccc(C)c1NC(=O)COC(=O)c1cc([N+](=O)[O-])ccc1N1CCOCC1,0,72,0,0
COc1ccccc1CNC(=O)c1ccc2c(=O)n(CCCN3CCCC3=O)c(=S)[nH]c2c1,0,0,0,0
SMILES,dFosB act,SR-BI HDL uptake,CDK5 inh,SR-BI DiI-HDL act
CN(Cc1cccs1)C(=O)COc1cccc2c1OC(C)(C)C2,0,0,0,0
Cn1c(N=Nc2ccccc2)nc2ccccc21,0,0,0,0
O=C(N/N=C/c1cccc2cccnc12)c1ccccc1O,0,-,0,-
Cc1cc(C)cc(NC(=O)CCn2c(=S)[nH]c3ccccc3c2=O)c1,30.2,0,0,0
Cc1nc(C(=O)NC2CCCCC2)sc1C1(C)CC(c2cccc([N+](=O)[O-])c2)=NO1 (stereo not drawn),0,76,0,0
O=C(Nc1ccn(Cc2c(F)c(F)cc(F)c2F)n1)c1ccc(COc2ccc(Cl)cc2Cl)o1,0,0,0,0
COc1cc(/C=C2\SC(=S)N(C(Cc3ccccc3)C(=O)O)C2=O)ccc1O (stereo not drawn),18.2,-,0,-
COc1ccc2sc(-c3ccc(N(C)C)cc3)c(C#CCCO)c2c1,0,95.8,0,0
COc1ccc(-c2cc(C(=O)NCC3CCCO3)c3cc(C)ccc3n2)cc1 (stereo not drawn),0,72,0,0
CN(CC(=O)Nc1ccccc1Cl)C(=O)COC(=O)C1=COCCO1,0,0,0,0
Cc1ccccc1C(=O)N1CCc2cc(-c3csc(NC(=O)CN4CCCC4)n3)ccc21,0,0,0,0
COc1ccc(N=c2oc3cc(O)ccc3cc2C(=O)Nc2ccccn2)cc1OC,0,71,0,0
O=C(Nc1cccc(S(=O)(=O)N2CCOCC2)c1)c1ccc(Cl)c([N+](=O)[O-])c1,0,0,0,0
CN1/C(=C\C(=O)COC(=O)Cn2nnc(-c3ccccc3)n2)C(C)(C)c2ccccc21,52.1,0,0,0
O=[N+]([O-])c1ccc(N/N=C/c2c[nH]c3ccccc23)cc1,0,92,0,0
CCOc1[nH]n(-c2ccc(Cl)cc2)c(=O)c1C=Nc1ccc(Cl)cc1,0,75,0,0
Cc1cccnc1NC(=O)c1ccc(COc2ccccc2)o1,0,0,0,0
C=CCn1c(=NC(=O)c2ccc(S(=O)(=O)N3CCc4ccccc4C3)cc2)sc2cc(S(N)(=O)=O)ccc21,?,0,0,0
COc1cccc(/C=N/NC(=O)c2cc3c(OC)ccc(OC)c3[nH]2)c1O,0,144.0,0,0
S=c1[nH]nc(-c2cc(-c3ccccc3)n[nH]2)n1/N=C/c1ccc(Br)s1,0,-,0,-
O=C(Nc1nc2c(Cl)cccc2s1)C1CC1,0,0,-,0
COC(=O)C1=C(C(=O)OC)SC(=C2C(=S)C(C)(C)N(C(=O)C3CC3)c3ccccc32)S1,0,97,0,0
COc1cc(/C=C\C(=O)NCc2ccc3[nH]c(C)cc3c2)cc(OC)c1OC,0,75.5,0,0
O=C(/C=C/c1ccc(OCc2ccccc2)c(OCc2ccccc2)c1)c1cccnc1,0,84,0,0
CCC1Oc2ccccc2N(CC(=O)NCCCN2CCN(c3ccc(OC)cc3)CC2)C1=O (stereo not drawn),0,0,0,0
COc1ccc(S(=O)(=O)N2CCOCC2)cc1C(=O)N1CCCC1,0,0,0,0
Cc1ccc(OCCNC(=O)c2cc(C(=O)NCCOc3ccc(C)cc3)cc([N+](=O)[O-])c2)cc1,0,71,0,0
O=C(Nc1cccc(-c2ccc(N3CCCCC3)nn2)c1)c1ccco1,0,0,0,0
COc1ccc(-c2cc(C(F)(F)F)c3c(N)c(C(=O)NCCSC)sc3n2)cc1,0,0,0,0
CN(C)S(=O)(=O)c1cccc(NC(=O)c2ccc(S(=O)(=O)N3CCCCC3)cc2)c1,0,0,0,0
